Reference: ChEMBL document CHEMBL1125710, “Structure/activity and molecular modeling studies of the lophotoxin family of irreversible nicotinic receptor antagonists” (J Med Chem, 1991)
Several values for one entry are separate records, joined by “and”; a condition that tells them apart may be missing. Equal values may be shown once. Activity calls are given as the source filed them. No cut-off for these calls is given here.

Molecular target: T1, Acetylcholine receptor (Torpedo californica, UniProt P02710+P02712+P02714+P02718)
Assay: In vitro ability to inhibit the binding of [125I]-alpha-bungarotoxin to nicotinic acetylcholine receptor on membranes prepared from the electric organs of Torpedo californica
Type: tissue-based, Tetronarce californica, Electric organ
Conditions: not given
Outline: (§1)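 Torpedo californica electric-organ membranes (ca. 1.0 pmol α-toxin sites) in 10 mM sodium phosphate pH 7.4 with 1.0 mM EDTA and 1.0 mM EGTA. Analogue in DMSO reacted 2 or 16 h at 23 °C, then 2-5-fold molar excess [125I]-α-bungarotoxin for 60 min. Duplicate aliquots filtered on DE81, washed, gamma-counted. Apparent EC50 is 50% inhibition of specific binding.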

T1 sequence (P02710 whole entry): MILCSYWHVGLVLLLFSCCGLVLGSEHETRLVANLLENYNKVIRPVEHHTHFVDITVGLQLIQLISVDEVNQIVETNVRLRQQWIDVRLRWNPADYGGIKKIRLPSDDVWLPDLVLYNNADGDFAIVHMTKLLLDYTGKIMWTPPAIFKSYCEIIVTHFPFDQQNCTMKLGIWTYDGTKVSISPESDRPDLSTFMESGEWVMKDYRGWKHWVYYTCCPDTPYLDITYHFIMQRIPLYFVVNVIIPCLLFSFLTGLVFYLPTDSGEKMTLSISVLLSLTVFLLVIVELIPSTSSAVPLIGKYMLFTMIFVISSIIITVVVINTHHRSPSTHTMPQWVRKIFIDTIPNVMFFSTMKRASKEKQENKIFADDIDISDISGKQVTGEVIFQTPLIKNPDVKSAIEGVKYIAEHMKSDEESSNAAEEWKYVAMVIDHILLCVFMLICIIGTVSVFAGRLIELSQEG
T1 sequence (P02712 whole entry): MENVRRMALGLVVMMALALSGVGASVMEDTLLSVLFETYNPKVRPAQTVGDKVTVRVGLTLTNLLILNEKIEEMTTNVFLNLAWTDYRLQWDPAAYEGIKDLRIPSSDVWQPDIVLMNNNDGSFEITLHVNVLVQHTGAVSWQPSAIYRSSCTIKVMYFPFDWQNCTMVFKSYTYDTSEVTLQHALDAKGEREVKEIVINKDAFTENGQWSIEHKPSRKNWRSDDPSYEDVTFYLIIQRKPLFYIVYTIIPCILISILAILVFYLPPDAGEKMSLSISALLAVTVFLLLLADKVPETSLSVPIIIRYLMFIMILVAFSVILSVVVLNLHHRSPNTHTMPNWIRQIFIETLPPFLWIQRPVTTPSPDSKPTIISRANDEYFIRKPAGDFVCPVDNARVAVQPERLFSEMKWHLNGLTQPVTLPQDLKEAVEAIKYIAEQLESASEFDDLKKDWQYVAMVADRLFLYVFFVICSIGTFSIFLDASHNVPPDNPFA
T1 sequence (P02718 whole entry): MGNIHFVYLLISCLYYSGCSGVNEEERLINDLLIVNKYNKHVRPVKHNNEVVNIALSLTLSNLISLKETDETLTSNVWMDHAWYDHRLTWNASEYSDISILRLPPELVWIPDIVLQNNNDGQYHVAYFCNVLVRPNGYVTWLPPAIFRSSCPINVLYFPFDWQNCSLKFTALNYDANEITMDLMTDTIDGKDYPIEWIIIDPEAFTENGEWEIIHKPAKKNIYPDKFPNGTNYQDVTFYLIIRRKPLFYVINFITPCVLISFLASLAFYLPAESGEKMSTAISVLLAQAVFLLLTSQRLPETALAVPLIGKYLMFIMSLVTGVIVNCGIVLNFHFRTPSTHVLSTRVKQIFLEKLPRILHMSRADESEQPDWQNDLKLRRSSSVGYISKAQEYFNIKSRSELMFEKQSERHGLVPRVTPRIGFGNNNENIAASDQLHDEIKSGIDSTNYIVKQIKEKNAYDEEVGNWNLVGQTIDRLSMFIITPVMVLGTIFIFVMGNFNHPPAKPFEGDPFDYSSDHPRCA
T1 sequence (P02714 whole entry): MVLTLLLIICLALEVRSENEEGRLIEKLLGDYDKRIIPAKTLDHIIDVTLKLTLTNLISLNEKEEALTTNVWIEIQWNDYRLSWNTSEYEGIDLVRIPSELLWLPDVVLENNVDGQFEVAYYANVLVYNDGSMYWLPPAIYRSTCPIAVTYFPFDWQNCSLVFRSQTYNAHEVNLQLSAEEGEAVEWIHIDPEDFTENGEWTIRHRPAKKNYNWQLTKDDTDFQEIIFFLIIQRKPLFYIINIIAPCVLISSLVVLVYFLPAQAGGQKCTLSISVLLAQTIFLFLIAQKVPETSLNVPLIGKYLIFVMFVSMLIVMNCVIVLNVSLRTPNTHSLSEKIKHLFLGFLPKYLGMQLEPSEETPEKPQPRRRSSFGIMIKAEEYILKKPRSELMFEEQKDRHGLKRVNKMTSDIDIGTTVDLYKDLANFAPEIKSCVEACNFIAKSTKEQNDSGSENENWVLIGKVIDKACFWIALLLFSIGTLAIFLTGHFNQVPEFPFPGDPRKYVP

| SMILES | EC50 [µM] |
| --- | --- |
| COc1cc2c3cc1Oc1cc(ccc1O)C[C@@H]1c4c(cc(OC)c(O)c4Oc4ccc(cc4)C[C@@H]3N(C)CC2)CC[N+]1(C)C | 3200 |

Molecular target: T1, Acetylcholine receptor
Assay: In vitro ability to inhibit the binding of [125I]alpha-bungarotoxin to Nicotinic acetylcholine receptor on membranes prepared from the electric organs of Torpedo californica
Type: tissue-based, Tetronarce californica, Electric organ
Conditions: not given
Outline: as §1

| SMILES | EC50 |
| --- | --- |
| C=C(C=O)[C@H]1C[C@H](OC(C)=O)[C@@]23O[C@@H]2[C@@H](C[C@]2(C)O[C@H]2C2=CC(C)=C(O2)[C@@H]1OC(C)=O)OC3=O | 2.88 µM and 9.33 µM |

Molecular target: Acetylcholine receptor (Torpedo californica) (UniProt P02710+P02712+P02718+P02714)
Assay: In vitro ability to inhibit the binding of [125I]alpha-bungarotoxin to nicotinic acetylcholine receptor on membranes prepared from the electric organs of Torpedo californica; Not active
Conditions: Tetronarce californica
Outline: as §1

| SMILES | Log EC50 |
| --- | --- |
| C=C(C)[C@H]1CCC2=C[C@@H](C[C@]3(C)O[C@H]3C3=CC(C=O)=C(C1)O3)OC2=O | inactive |
| C=C(CO)[C@H]1C[C@H](OC(C)=O)[C@@]23O[C@@H]2[C@@H](CC2(C)O[C@H]2C2=CC(C)=C(O2)[C@@H]1OC(C)=O)OC3O (single isomer, unassigned) | inactive |
| C=C(C)[C@H]1CC2O[C@@](O)(/C(C)=C\C(=O)/C=C(/C)C[C@H]3OC(=O)[C@@]24O[C@H]34)[C@@H]1OC(C)=O | inactive |
| C=C(C(=O)OC)[C@H]1CC2O[C@@](O)(/C(C)=C\C(=O)/C=C(/C)C[C@H]3OC(=O)[C@@]24O[C@H]34)[C@@H]1OC(C)=O | inactive |
| C=C(C)[C@H]1C[C@H](OC(C)=O)[C@@]23O[C@@H]2[C@@H](C[C@](C)(O)/C=C2/C=C(C=O)C(OCC)(C1)O2)OC3=O | inactive |
| C=C(C)[C@H]1CCC2=C[C@@H](C[C@]3(C)O[C@H]3C3=CC(C(=O)OC)=C(C1)O3)OC2=O | inactive |
| C=C(C)[C@H]1CCC2=C[C@@H](C/C(C)=C/C3=CC(C(=O)OC)=C(C1)O3)OC2=O | inactive |
| COC(=O)c1cc2oc1C[C@@H](C(C)C)CCC1C[C@@H](C[C@](C)(O)C2)OC1=O | inactive |
| C=C(CO)[C@H]1C[C@H](O)[C@@]23O[C@@H]2[C@@H](CC2(C)O[C@H]2C2=CC(C)=C(O2)[C@@H]1OC(C)=O)OC3O (single isomer, unassigned) | inactive |

Molecular target: T1, Acetylcholine receptor
Assay: In vitro inhibition of [125I]alpha-bungarotoxin binding to nicotinic acetylcholine receptor of Torpedo californica electric organ membranes
Type: tissue-based, Tetronarce californica
Conditions: not given
Outline: as §1

| SMILES | EC50 [µM] |
| --- | --- |
| CC(=O)O[C@H]1C[C@H](C2(C)CO2)[C@@H](OC(C)=O)C2=C(C)C=C(O2)[C@@H]2O[C@@]2(C)C[C@H]2OC(=O)[C@@]13O[C@H]23 (stereo partly drawn) | 25.1 |
| CC(=O)O[C@H]1C[C@H](C2(C)CO2)[C@@H](OC(C)=O)C2=C(C)C=C(O2)[C@@H]2O[C@@]2(C)C[C@@H]2C=C1C(=O)O2 (stereo partly drawn) | 12 |
| C=C(C)[C@@H]1CC2=C(C(=O)OC)C=C(O2)[C@@H]2O[C@@]2(C)C[C@@H]2C=C(C(=O)O2)[C@@H](OC(C)=O)C1 [ACETOXYPUKALIDE] | 91.2 |
| C=C(C)[C@@H]1CC2=C(C(=O)OC)C=C(O2)[C@@H]2O[C@@]2(C)C[C@H]2OC(=O)[C@@]3(O[C@H]23)[C@@H](OC(C)=O)C1 | 126 |
| C=C(C=O)[C@@H]1CC2=C(C(=O)OC)C=C(O2)[C@@H]2O[C@@]2(C)C[C@H]2OC(=O)[C@@]3(O[C@H]23)[C@@H](OC(C)=O)C1 | 105 |
| C=C(CO)[C@H]1C[C@H](OC(C)=O)[C@@]23O[C@@H]2[C@@H](CC2(C)O[C@H]2C2=CC(C)=C(O2)[C@@H]1O)OC3=O (single isomer, unassigned) | 81.3 |
| C=C(C)[C@@H]1CC2=C(C=O)C=C(O2)[C@@H]2O[C@@]2(C)C[C@@H]2C=C(C(=O)O2)[C@@H](OC(C)=O)C1 [DEOXYLOPHOTOXIN] | 115 |
| C=C(C)[C@H]1C[C@H](OC(C)=O)C2=C[C@@H](C[C@]3(C)O[C@H]3C3=CC(C)=C(O3)[C@@H]1OC(C)=O)OC2=O | 14.5 |
| C=C(CO)[C@H]1C[C@H](OC(C)=O)[C@@]23O[C@@H]2[C@@H](C[C@]2(C)O[C@H]2C2=CC(C)=C(O2)[C@@H]1OC(C)=O)OC3=O | 2.09 |
| C=C(C)[C@@H]1CC2=C(CO)C=C(O2)[C@@H]2O[C@@]2(C)C[C@H]2OC(=O)[C@@]3(O[C@H]23)[C@@H](OC(C)=O)C1 | 44.7 |
| C=C(CO)[C@H]1C[C@H](O)[C@@]23O[C@@H]2[C@@H](C[C@]2(C)O[C@H]2C2=CC(C)=C(O2)[C@@H]1OC(C)=O)OC3=O | 25.7 |
| C=C(C(=O)OC)[C@H]1C[C@H](OC(C)=O)C2=C[C@@H](C[C@]3(C)O[C@H]3C3=CC(C)=C(O3)[C@@H]1OC(C)=O)OC2=O | 7.41 |
